Measured values collected from several papers.
Target: Serine/threonine-protein kinase Nek6 (NEK6, Homo sapiens, UniProt Q9HC98)
Effect on: enzyme activity
Mode: inhibitor

SMILES | assay | setting | remaining activity
CCN(CC)c1ccc(C2=NNC(=O)CC2C)cc1[N+](=O)[O-] (stereo not drawn) |  | 10 µM | 93%
O=C(Nc1cnn(-c2csc(C(=O)NC3COC3)c2)c1)Nc1ccccc1Cl |  | 5 µM | 99.6%
COc1cc(Cl)c(C(=O)N[C@@H](CN[C@H]2CC[C@@H](N)CC2)Cc2ccc(C#N)cc2)cc1-c1ccc(CN[C@H](C)c2ccc(C)cc2)o1 |  | 1 µM | 111%
CC(C)(O)[C@H]1CC[C@H](Nc2ccc3ncc(-c4cccc(C(F)(F)F)c4)n3n2)CC1 |  | 1 µM | 99.7%
Cc1[nH]c(/C=C2\C(=O)Nc3ccc(F)cc32)c(C)c1C(=O)N[C@H]1CCN(C(=O)N(C)C)C1 |  | 1 µM | 126%
Oc1cccc(-c2nc(N3CCOCC3)c3oc4ncccc4c3n2)c1 |  | 10 µM | 87%
O=C(Nc1cnn(-c2csc(C(=O)NC3COC3)c2)c1)Nc1c(F)cccc1Cl |  | 5 µM | 86.8%
Cc1cnc(NC2CCOCC2)nc1-n1cnc(C(=O)NC(CN)c2cc(F)cc(Cl)c2)c1 (stereo not drawn) | radiometric | 1 µM | 55%
CCN(CC)CCNC(=O)c1c(C)[nH]c(/C=C2\C(=O)Nc3ccc(F)cc32)c1C |  | 0.1 µM | 99%
CC(C)(C)C(=O)c1sc(NC2CCCCC2)nc1N |  | 10 µM | 100%
CC(C)(C)c1nc2c(s1)c1nc(N)ncc1c1ccc(NS(=O)(=O)c3c(F)cccc3F)c(F)c12 | radiometric | 1 µM | 96%
COc1cc(Nc2cnc(C#N)c(O[C@H](C)CN(C)C)n2)ncc1-c1cnn(C)c1 | radiometric | 1 µM | 97%
